Laboratory results taken from ChEMBL document CHEMBL1132620, “Piperazine imidazo[1,5-a]quinoxaline ureas as high-affinity GABAA ligands of dual functionality” (J Med Chem, 1999).

Experiments:
[1] = species on record: Mus musculus; experiment: Ability to antagonize the muscle relaxation effect in mice caused by a benzodiazepine full agonist, triazolam.; assay type: functional
In short: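 Muscle relaxation induced by triazolam; test compound and triazolam given separately, traction scored 30 min after dosing; ED50 for blocking the relaxant effect.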

[2] = target: T1, GABA-A receptor; anion channel (Rattus norvegicus) (UniProt O09028+P15431+P18506+P18508+P19969+P20236+P23574+P23576+P28471+P28473+P30191+P62813+P63079+P63138+Q91ZM7+Q9ES14); experiment: (§1) Displacement of [3H]flunitrazepam from GABA-A benzodiazepine receptor of rat cortical membranes; assay type: cell membranes; design: concentration or dose not given beside the values; conditions: Membrane, concentration not given here
In short: (§2)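 Rat membranes incubated 60 min at 4 °C with [3H]flunitrazepam, 50 µg membrane protein and graded test drug in 200 µL containing NaCl, 10 mM Hepes/Tris pH 7.4 and 1 mM MgCl2; bound ligand separated by rapid filtration on GF/B; mean affinity, SE ≤10% of mean.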

[3] = target: T2, GABA-A receptor; alpha-1/beta-2/gamma-2 (Homo sapiens) (UniProt P14867+P47870+P18507); experiment: (§3) In vitro GABA-mediated chloride current in A293 cells expressing GABA-A benzodiazepine receptor alpha-1-beta-2-gamma-2 subunits at 5 uM; assay type: functional, cell-based; conditions: HEK293
[4] = target: T2, GABA-A receptor; alpha-1/beta-2/gamma-2 (Homo sapiens); experiment: as §3; assay type: functional, cell-based; conditions: HEK293; remark: listed apart in the source
[5] = target: GABA-A receptor; anion channel; experiment: as §1; assay type: cell membranes, Membrane; in short: as §2
[6] = target: T1, GABA-A receptor; anion channel (Rattus norvegicus); experiment: Shift in [35S]TBPS binding to GABA-A Benzodiazepine receptor of rat brain membrane
[7] = tested on: Rattus norvegicus; experiment: In vivo efficacy evaluated for ability to antagonize metrazole induced clonic convulsions in rat after ip injection; assay type: functional
[8] = tested on: Mus musculus; experiment: In vivo efficacy is evaluated by percent control of cerebellar GMP levels in (drug+stress) treated mice/mice under stress; assay type: functional; design: concentration or dose not given beside the values
In short: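 Male CF-1 mice given drug orally in vehicle 122 before electric footshock stress, controls given vehicle (1 mL/100 g); killed 30 min after treatment; cerebellum homogenized in 1% perchloric acid, iced 30 min, boiled 5 min, spun 17000g 20 min; supernatant cGMP by radioimmunoassay, expressed as % of stress control.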

SMILES	ED50 [1] [mg/kg]	inhibition [2] [%]	Change in Cl- current [3]	Change in Cl- current [4]	Ki [5] [nM]	Shift [6]	ED50 [7] [mg/kg]	Control [8] [%]
C[C@@H]1CN(C(=O)N2Cc3c(C(=O)OC(C)(C)C)ncn3-c3ccc(Cl)cc32)C[C@@H](C)N1	> 30	62	0.5	0.05	5.13	0.56	1.3	
CC(C)(C)OC(=O)c1ncn2c1CN(C(=O)N1CCNCC1)c1cc(Cl)ccc1-2			0.4	0	3.99	-0.02	> 50	
C[C@@H]1CN(C(=O)N2Cc3c(C(=O)OC(C)(C)C)ncn3-c3ccc(C(F)(F)F)cc32)C[C@@H](C)N1	> 30	24	0.7	0.8	37.1	0.68	4.4	92
C[C@@H]1CN(C(=O)N2Cc3c(C(=O)OC(C)(C)C)ncn3-c3ccc(C(F)(F)F)cc32)CCN1	> 30	30	1	1	23.2	0.6	8.9	88
C[C@@H]1CN(C(=O)N2Cc3c(C(=O)OC(C)(C)C)ncn3-c3ccc(Cl)cc32)CCN1	27.5	75	0.6	0	5.96	0.01	3.7	57
C[C@@H]1CN(C(=O)N2Cc3c(C(=O)OC(C)(C)C)ncn3-c3ccc(F)cc32)C[C@H](C)N1	> 30	95	0.5	0	1.04	-0.14	35.3	74
CC1CN(C)CC(C)N1C(=O)N1Cc2c(C(=O)OC(C)(C)C)ncn2-c2ccc(F)cc21 (centres undefined)	> 30	68		0.75	13.3	0.63	8.8	82
C[C@@H]1CN(C(=O)N2Cc3c(C(=O)OC(C)(C)C)ncn3-c3ccccc32)C[C@H](C)N1	> 30	82	0.5	0	3.04	-0.018	> 50	94
Cc1cccc2c1N(C(=O)N1C[C@@H](C)N(C)[C@@H](C)C1)Cc1c(C(=O)OC(C)(C)C)ncn1-2				0.33	470	0.48	> 50	
CN(C)C(=O)N1Cc2c(C(=O)OC(C)(C)C)ncn2-c2ccccc21				0.09	5.25	0.15	> 50	
CC1CN(C(=O)N2Cc3c(C(=O)OC(C)(C)C)ncn3-c3ccc(Cl)cc32)C(C)CN1.O=C(O)CC(=O)O (centres undefined)	> 30	71	0.3	-0.05	7.8	0.41	17.6	
C[C@@H]1CN(C(=O)N2Cc3c(C(=O)OC(C)(C)C)ncn3-c3ccccc32)C[C@H](C)N1C			0.5	-0.1	6.67	-0.82	> 50	
CC1CNCC(C)N1C(=O)N1Cc2c(C(=O)OC(C)(C)C)ncn2-c2ccc(F)cc21 (centres undefined)	> 30	69	0.72	0	3.45	0.02	10.5	100
Cc1ccc2c(c1)N(C(=O)N1CCN[C@H](C)C1)Cc1c(C(=O)OC(C)(C)C)ncn1-2	17.3	51	0.8	0.1	5.47	0.19	2.7	59
C[C@@H]1CN(C(=O)N2Cc3c(C(=O)OC(C)(C)C)ncn3-c3cccc(Cl)c32)C[C@H](C)N1	> 30	44		0.29	28.2	0.05	> 50	95
C[C@@H]1NCCN(C(=O)N2Cc3c(C(=O)OC(C)(C)C)ncn3-c3ccc(Cl)cc32)[C@H]1C	35	55	0.68	0.48	4.03	0.07	17.7	
Cc1ccc2c(c1)N(C(=O)N1C[C@@H](C)N[C@H](C)C1)Cc1c(C(=O)OC(C)(C)C)ncn1-2		22	0.7	0.05	5.17	0.1	6.3	49
CC(C)(C)OC(=O)c1ncn2c1CN(C(=O)N1CC3CCC(C1)N3)c1cc(Cl)ccc1-2			0.73	0.2	5.45	0.2	> 50	
Cc1cccc2c1N(C(=O)N1C[C@@H](C)N[C@@H](C)C1)Cc1c(C(=O)OC(C)(C)C)ncn1-2				0.22	250	0.54	> 50	
CN1CC2CC1CN2C(=O)N1Cc2c(C(=O)OC(C)(C)C)ncn2-c2ccc(Cl)cc21 (centres undefined)	> 30	11	1.6	1	4.89	0.68	7.4	
CC1CN(C(=O)N2Cc3c(C(=O)OC(C)(C)C)ncn3-c3ccc(Cl)cc32)CC(C)N1 (centres undefined)	17.3	63	0.6	0.8	2.35	0.41	10.5	
CC(C)(C)OC(=O)c1ncn2c1CN(C(=O)N1CCNCC1)c1ccccc1-2.Cl			0.35		4.11	0.04	> 50	
Cc1ccc2c(c1)N(C(=O)N1CCNCC1)Cc1c(C(=O)OC(C)(C)C)ncn1-2	> 30		0.55	0.4	14.7	0.3	21	
CN1C2CCC1CN(C(=O)N1Cc3c(C(=O)OC(C)(C)C)ncn3-c3ccc(Cl)cc31)C2	> 30	26	2.1	2	9.15	0.68	29.7	
C[C@@H]1CN(C(=O)N2Cc3c(C(=O)OC(C)(C)C)ncn3-c3ccc(F)cc32)C[C@H](C)N1C	21.8	29	1	-0.1	2.69	0.44	35.3	77
